Experimental data: ChEMBL document CHEMBL1145545, “Discovery of a novel A2B adenosine receptor antagonist as a clinical candidate for chronic inflammatory airway diseases” (J Med Chem, 2008)

How the values were obtained:
Adenosine receptor A2a = Adenosine receptor A2a (Homo sapiens, UniProt P29274); assay: Displacement of [3H]ZM-241385 from human recombinant adenosine A2A receptor expressed in HEK293 cells; type: cell-based
Outline: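 Membranes from HEK293 cells stably expressing human A2A receptor; 2 nM radioligand competed in 50 mM Tris/1 mM EDTA with 1 U/mL adenosine deaminase for 90 min at 25 °C with agitation; filtration, four ice-cold Tris/MgCl2 washes. Nonspecific binding defined with 1 µM unlabelled ligand; Ki computed.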

Adenosine receptor A2b = molecular target: T1, Adenosine receptor A2b (Homo sapiens, UniProt P29275); assay: Displacement of [3H]ZM-241385 from human recombinant adenosine A2B receptor expressed in HEK293 cells; type: cell-based
T1 sequence (P29275 whole entry): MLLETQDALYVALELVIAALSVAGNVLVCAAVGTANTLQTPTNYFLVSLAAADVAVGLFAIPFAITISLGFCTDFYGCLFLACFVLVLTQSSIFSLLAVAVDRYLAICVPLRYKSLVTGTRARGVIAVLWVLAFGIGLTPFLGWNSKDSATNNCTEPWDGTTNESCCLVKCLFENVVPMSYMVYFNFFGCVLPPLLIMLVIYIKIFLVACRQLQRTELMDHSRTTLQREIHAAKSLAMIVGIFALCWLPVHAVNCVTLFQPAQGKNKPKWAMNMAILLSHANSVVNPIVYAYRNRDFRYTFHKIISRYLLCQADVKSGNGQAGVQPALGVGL
Outline: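 Membranes from HEK293 cells stably expressing human A2B receptor; competition with 10 nM radioligand, 50 µg membrane protein, in 50 mM Tris/1 mM EDTA with 1 U/mL adenosine deaminase, 25 °C for 90 min with gentle agitation; filtration, four ice-cold Tris/MgCl2 washes. Nonspecific binding defined with 10 µM unlabelled ligand; Ki calculated.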

Homo sapiens [1] = species on record: Homo sapiens; assay: Selectivity for human recombinant adenosine A2B receptor over human recombinant adenosine A3 receptor
Homo sapiens [2] = species on record: Homo sapiens; assay: Selectivity for human recombinant adenosine A2B receptor over human recombinant adenosine A1 receptor
Adenosine receptor A3 = molecular target: T2, Adenosine receptor A3 (Homo sapiens, UniProt P0DMS8); assay: Displacement of [125I]ABMECA from human recombinant adenosine A3 receptor expressed in CHO cells; type: cell-based
T2 sequence (P0DMS8 whole entry): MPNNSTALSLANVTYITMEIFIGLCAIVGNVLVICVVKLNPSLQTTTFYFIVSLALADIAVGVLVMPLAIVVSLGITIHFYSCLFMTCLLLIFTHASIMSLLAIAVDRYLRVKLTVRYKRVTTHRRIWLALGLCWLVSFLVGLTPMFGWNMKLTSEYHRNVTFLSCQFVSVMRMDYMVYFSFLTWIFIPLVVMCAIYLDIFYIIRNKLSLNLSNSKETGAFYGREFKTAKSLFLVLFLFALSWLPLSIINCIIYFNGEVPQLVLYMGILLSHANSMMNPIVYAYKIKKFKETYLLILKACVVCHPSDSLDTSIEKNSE
Outline: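 Human A3 receptor stably expressed in CHO cells; membranes incubated with 0.1 nM 125I-AB-MECA and test compound in 50 mM Tris, 1 mM EDTA, 10 mM MgCl2 plus 1 U/mL adenosine deaminase, 25 °C, 90 min; filtration, four ice-cold washes. Nonspecific binding defined with 1 µM IB-MECA; Ki determined.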

Adenosine receptor A1 = molecular target: T3, Adenosine receptor A1 (Homo sapiens, UniProt P30542); assay: Displacement of [3H]CPX from human recombinant adenosine A1 receptor expressed in CHO cells; type: cell-based
T3 sequence (P30542 whole entry): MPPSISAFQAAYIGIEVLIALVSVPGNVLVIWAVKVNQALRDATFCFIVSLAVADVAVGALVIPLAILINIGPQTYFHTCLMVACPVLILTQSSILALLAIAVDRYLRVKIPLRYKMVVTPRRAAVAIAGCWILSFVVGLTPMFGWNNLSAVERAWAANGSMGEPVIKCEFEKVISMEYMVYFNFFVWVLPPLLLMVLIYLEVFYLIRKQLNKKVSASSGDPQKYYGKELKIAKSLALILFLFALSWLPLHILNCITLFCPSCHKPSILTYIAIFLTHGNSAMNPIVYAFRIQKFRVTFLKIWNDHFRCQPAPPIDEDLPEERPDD
Outline: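 CHO cell membranes stably expressing human A1 receptor; 0.5 nM [3H]CPX competed with test compound in 50 mM Tris/1 mM EDTA plus 1 U/mL adenosine deaminase, 25 °C, 90 min, gentle agitation; filtration and four ice-cold Tris/MgCl2 washes. Nonspecific binding defined with 1 µM CPX; Ki values derived.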

Homo sapiens [3] = species on record: Homo sapiens; assay: Selectivity for human recombinant adenosine A2B receptor over human recombinant adenosine A2A receptor
[4] = Cmax in Sprague-Dawley rat at 2 mg/kg, po; type: ADME, organism-based; set-up: dose 2 mg/kg, route oral; conditions: in vivo
[5] = Half life in Sprague-Dawley rat at 2 mg/kg, po; type: ADME, organism-based; set-up: dose 2 mg/kg, route oral; conditions: in vivo
[6] = molecular target: T4, Adenosine receptor A2b (Mus musculus) (UniProt Q60614); assay: Antagonist activity at mouse adenosine A2B receptor expressed in NIH3T3 cells assessed as inhibition of NECA-induced cAMP accumulation; type: functional, cell-based
T4 sequence (whole entry): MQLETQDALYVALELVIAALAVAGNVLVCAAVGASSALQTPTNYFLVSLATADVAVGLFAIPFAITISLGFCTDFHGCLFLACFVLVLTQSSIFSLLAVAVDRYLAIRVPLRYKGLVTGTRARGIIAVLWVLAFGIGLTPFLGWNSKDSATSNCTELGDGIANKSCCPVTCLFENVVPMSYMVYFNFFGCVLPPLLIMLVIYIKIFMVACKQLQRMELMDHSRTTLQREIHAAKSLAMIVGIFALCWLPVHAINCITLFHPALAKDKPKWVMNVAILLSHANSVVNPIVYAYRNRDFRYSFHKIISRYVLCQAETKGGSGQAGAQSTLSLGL
Outline: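 Mouse NIH/3T3 cells stimulated with NECA (1 nM to 100 µM) without or with increasing antagonist concentrations; cAMP accumulation measured. KB obtained by Schild analysis; mean ± SEM of three experiments in duplicate.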

Adenosine receptor A2a, sequence (P29274 whole entry): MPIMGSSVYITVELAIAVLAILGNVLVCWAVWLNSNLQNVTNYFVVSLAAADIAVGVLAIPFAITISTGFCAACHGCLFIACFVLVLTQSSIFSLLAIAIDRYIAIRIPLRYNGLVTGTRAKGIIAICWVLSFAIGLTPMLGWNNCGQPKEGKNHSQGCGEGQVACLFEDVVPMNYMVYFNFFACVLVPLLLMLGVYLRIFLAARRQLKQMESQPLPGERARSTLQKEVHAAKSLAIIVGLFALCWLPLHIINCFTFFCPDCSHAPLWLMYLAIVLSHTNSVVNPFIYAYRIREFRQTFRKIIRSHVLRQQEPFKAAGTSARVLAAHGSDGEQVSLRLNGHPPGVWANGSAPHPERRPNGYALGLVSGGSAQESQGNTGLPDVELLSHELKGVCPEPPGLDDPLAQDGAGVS

Row | SMILES | Ki (Adenosine receptor A2a) [nM] | Ki (Adenosine receptor A2b) [nM] | Ratio Ki (Homo sapiens [1]) | Ratio Ki (Homo sapiens [2]) | Ki (Adenosine receptor A3) [nM] | Ki (Adenosine receptor A1) [nM] | Ratio Ki (Homo sapiens [3]) | Cmax [4] [ng/mL] | half-life [5] [h] | Kb [6] [nM]
1 | CCn1c(=O)n(CC2CC2)c(=O)c2[nH]c(-c3cnn(Cc4ccc(C(F)(F)F)nc4)c3)nc21 | 2280 | 16 | 25 | 80 | 400 | 1280 | 142 |  |  | 
2 | CCn1c(=O)n(CC(C)C)c(=O)c2[nH]c(-c3cnn(Cc4cccc(F)c4)c3)nc21 | 3850 | 31 | 10 | 47 | 324 | 1480 | 124 |  |  | 
3 | Cn1c(=O)n(CC2CC2)c(=O)c2[nH]c(-c3cnn(Cc4ccccc4)c3)nc21 | 149 | 11 | 8 | 14 | 91 | 154 | 13 |  |  | 
4 | CCCn1c(=O)c2[nH]c(-c3cnn(Cc4cccc(C(F)(F)F)c4)c3)nc2n(CC)c1=O [GS 6201] | 3280 | 22 | 48 | 88 | 1070 | 1940 | 149 | 1110 | 4.25 | 2
5 | CCn1c(=O)c2[nH]c(-c3cnn(Cc4ccccc4)c3)nc2n(C)c1=O | 73 | 2 | 46 | 130 | 92 | 260 | 36 |  |  | 
6 | CCn1c(=O)n(CC(C)C)c(=O)c2[nH]c(-c3cnn(Cc4ccc(C(F)(F)F)nc4)c3)nc21 | 5410 | 20 | 17 | 180 | 350 | 3590 | 270 |  |  | 
7 | CCCn1c(=O)c2[nH]c(-c3cnn(Cc4cccc(F)c4)c3)nc2n(CC)c1=O | 2500 | 35 | 27 | 34 | 950 | 1200 | 71 |  |  | 
8 | CCCn1c(=O)c2[nH]c(-c3cnn(Cc4ccc(C)nc4)c3)nc2n(CC)c1=O | 670 | 45 | 6 | 33 | 290 | 1520 | 15 |  |  | 
9 | CCCn1c(=O)c2[nH]c(-c3cnn(Cc4nc(-c5ccc(Cl)cc5)no4)c3)nc2n(CC)c1=O | 3780 | 16 | 25 | 56 | 413 | 910 | 236 |  |  | 
10 | CCCn1c(=O)c2[nH]c(-c3cnn(Cc4ccc(C(F)(F)F)nc4)c3)nc2n(CC)c1=O | 2250 | 18 | 24 | 139 | 440 | 2500 | 125 | 671 | 9.7 | 
11 | CCCn1c(=O)c2[nH]c(-c3cnn(Cc4cccc(F)c4)c3)nc2n(C)c1=O | 139 | 13 | 7 | 22 | 95 | 290 | 10 |  |  | 
12 | Cn1c(=O)n(CC2CC2)c(=O)c2[nH]c(-c3cnn(Cc4cccc(F)c4)c3)nc21 | 73 | 7 | 5 | 26 | 35 | 185 | 10 |  |  | 
13 | CC(C)Cn1c(=O)c2[nH]c(-c3cnn(Cc4cccc(F)c4)c3)nc2n(C)c1=O | 301 | 60 | 2 | 6 | 107 | 352 | 5 |  |  | 
14 | CCCCn1c(=O)c2[nH]c(-c3cnn(Cc4cccc(C(F)(F)F)c4)c3)nc2n(C)c1=O | 481 | 11 | 41 | 38 | 453 | 427 | 43 |  |  | 
15 | CCCn1c(=O)c2[nH]c(-c3cnn(Cc4cccc(C(F)(F)F)c4)c3)nc2n(C)c1=O | 450 | 14 | 29 | 31 | 408 | 441 | 32 |  |  | 
16 | CCn1c(=O)c2[nH]c(-c3cnn(Cc4cccc(F)c4)c3)nc2n(C)c1=O | 231 | 6 | 47 | 58 | 282 | 350 | 38 |  |  | 
17 | CCn1c(=O)n(CC(C)C)c(=O)c2[nH]c(-c3cnn(Cc4cccc(C(F)(F)F)c4)c3)nc21 | 1090 | 11 | 23 | 57 | 250 | 631 | 99 |  |  | 
